The values that follow come from ChEMBL document CHEMBL4392863, “Spongian Diterpenes Including One with a Rearranged Skeleton from the Marine Sponge Spongia officinalis” (J Nat Prod, 2019).

Molecules are shown by their SMILES. Where only a bound is given, the exact number is not on record here.

Series [1] deals with RAW264.7. The experiment in a line: Anti-inflammatory activity in mouse RAW264.7 cells assessed as inhibition of LPS-induced NO production pre-incubated for 2 hrs before LPS stimulation for 24 hrs by nitrate/nitrite assay. The class given is functional, cell-based. The procedure, abridged: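 LPS-stimulated RAW264.7 macrophages were used following an earlier published protocol. Compounds from 30 mM DMSO stocks were diluted at room temperature to final test concentrations of 1−60 μM. NG-methyl-L-arginine acetate salt in DMSO served as the positive control. Inhibition of nitric oxide production was expressed as IC50.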

Series [2] is described as follows: Cytotoxicity against mouse RAW264.7 cells assessed as reduction in cell viability incubated for 24 hrs by MTT assay. The format is cell-based.

For `CO[C@@H]1O[C@H](OC)C2=C1CC[C@H]1[C@@]2(CO)CC[C@@H]2[C@]1(C)CC(=O)[C@H](O)[C@]2(C)CO`, the half-inhibitory concentration (IC50) in series [1] worked out at 22 µM. In addition, the CC50 at 24 h in series [2] is more than 60 µM. As to `C[C@]12[C@@H](O)[C@]3(O)C(=O)OC[C@]3(C)[C@@H]1CC[C@@]1(CO)c3cocc3CC[C@@H]12`, the IC50 in series [1] came to 32 µM. Moreover, the cytotoxic concentration (CC50) at 24 h in series [2] is more than 60 µM. The corresponding values for `C[C@]12C[C@@H](O)C(=O)[C@](C)(CO)[C@@H]1CC[C@@]1(CO)c3cocc3CC[C@@H]12` are more than 60 µM and more than 60 µM. Turning to `C[C@]12CC(=O)[C@H](O)[C@](C)(CO)[C@@H]1CC[C@@]1(CO)c3cocc3CC[C@@H]12`, the IC50 in series [1] came to 20 µM. In series [2], the CC50 at 24 h is more than 60 µM. On to `CC(=O)OC[C@@]12CC[C@@H]3[C@](C)(CC(=O)[C@@H](O)[C@]3(C)CO)[C@H]1CCc1cocc12`, for which, in series [1], the IC50 came out at 12 µM. Moreover, in series [2], the cytotoxic concentration (CC50) at 24 h is more than 60 µM.

In the case of `CC(=O)OC[C@@]12CC[C@@H]3[C@](C)(CC(=O)[C@H](O)[C@]3(C)CO)[C@H]1CCc1cocc12`, in series [1], the IC50 was 15 µM. The CC50 at 24 h in series [2] is more than 60 µM. Take `CCO[C@H]1OC(=O)C2=C1[C@]1(CO)CC[C@@H]3[C@](C)(CC(=O)[C@H](O)[C@]3(C)CO)[C@H]1CC2`: in series [1], the half-maximal inhibitory concentration (IC50) stood at 12 µM. Besides, the CC50 at 24 h in series [2] is more than 60 µM. Regarding `CNC(=N)NCCC[C@H](N)C(=O)O` [TILARGININE ACETATE], the concentration for half-maximal inhibition (IC50) in series [1] stood at 17 µM.
